Shown are actives, neighbours in structure and some others; about 5.7% of the full set was active somewhere.
Beta cell apopt: beta cell apoptosis inhibition | INS-1E cytokine-induced death, ATP luminescence, 48 h; percent of positive-control rescue, neutral wells zero | AID 435005 | protection from apoptosis, % (test concentration not listed) | 0.8% of 300,000 active;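 active = Every replicate reaches about 75%, or at least half do and their mean reaches it too, limit read from the data; inconclusive = At least half of replicates reach the limit but their mean does not; inactive = Under half of replicates reach the limit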;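 note: 0% = cytokine-treated negative control wells and 100% = positive control rescue; higher means more ATP so stronger rescue from cytokine killing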
Calb FLC: C. albicans growth modulation with fluconazole. growth inhibition, % (test concentration not listed). C. albicans CaCi-2 (fluconazole-resistant clinical isolate) + fluconazole, Alamar Blue growth, 48 h. 0.57% of 300,000 active;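 active = growth inhibition above about 58% in most replicates, limit read from the data, passing the limit was not always enough; inconclusive = exactly half the replicates above a set limit; inactive = most replicates below a set limit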;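 note: all wells also contain fluconazole at 8 µg/ml as a sub-toxic cotreatment; 0% = median of DMSO wells and 100% = median of geldanamycin control wells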
SKKanGAS inh: SKKanGAS growth inhibition; 1.3% of 300,000 active; S. pyogenes SKKanGAS, kanamycin growth, BacTiter-Glo, 6 h; inhibition, % at 7.5 µM;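 active = mean replicate score, as percent of positive control median, at least 50; inconclusive = mean below 50 but one replicate at or above 50; inactive = mean and every replicate below 50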;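 note: strain carries kanamycin resistance gene driven by streptokinase promoter and grows in 40 µg/ml kanamycin; loss of luminescence reflects streptokinase promoter inhibition or plain growth inhibition; 0% = median of DMSO wells and 100% = positive control at its reference dose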
Mdm2 MdmX PPI: human Mdm2/MdmX binding inhibition | AID 485346 | SaOS-2 split-luciferase Mdm2/MdmX complementation, luminescence | 3% of 330,000 active | inhibition, % at 8 µM;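 active = inhibition of at least 50% at 8 µM in the primary screen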
CSC inhib: blocks cancer stem cells. cancer stem cell-like cells viability, luminescence. inhibition, % at 7.5 µM. 1.1% of 300,000 active; in the data active = inhibition above about 75%; inconclusive = no clear call, values can overlap the other calls; tested in HMLE shEcad cells
T cruzi inh: blocks replication of Trypanosoma cruzi | 1.4% of 300,000 active | inhibition, % (test concentration not listed) | T. cruzi beta-gal in NIH3T3, luminescence, 90 h;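 active = mean inhibition across valid replicates above about 55%, limit read from the data; inconclusive = mean below that limit but half or more replicates reach it; inactive = mean below it, under half of replicates reach it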;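 note: signal also drops with host cell toxicity which is not excluded here; 0% = plate median of DMSO wells and 100% = zero luminescence signal; higher percent means less beta-gal luminescence so fewer parasites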
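Test system: β-gal T. cruzi (Tulahuen C4) inside NIH/3T3 cells / Quantity: 5,000 cells/well / Measured by: luminescence from GalScreen with 0.05% NP40, read after 60 min / Medium: DMEM plus 2% FBS / Measure: parasite load inhibition, % / Reagent: Tulahuen C4 trypomastigotes, 5000/well / Schedule: co-culture of at least 90 h after 3 h attachment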
Mdm2 MdmX conf: confirmation of human Mdm2/MdmX interaction inhibitors; shares compounds with Mdm2 MdmX PPI; Mdm2-MdmX binding, luminescent assay; inhibition, % at 8 µM; 55% of 10,000 active; AID 489028; in the data active = inhibition above about 40%
Full FLuc ctr: full-length luciferase inhibition in Mdm2/MdmX counter-screen. shares compounds with Mdm2 MdmX PPI. SaOS-2 full-length luciferase counterscreen, luminescence. inhibition, % at 8 µM. 77% of 6,200 active;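 active = mean inhibition at 8 µM reaching about 37%, which flags the compound as non-specific, limit read from the data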;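 note: p53-null SaOS-2 cells with luciferase driven by a doxycycline-inducible promoter; compound on cells about two nights before reading with doxycycline added after day one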
Active calls of the source: *; u = inconclusive; x = not tested or not shown.

SMILES	Beta cell apopt	Calb FLC	SKKanGAS inh	Mdm2 MdmX PPI	CSC inhib	T cruzi inh	Mdm2 MdmX conf	Full FLuc ctr
Cc1ccc(OCCNC(=O)c2ccccc2OCc2c(C)noc2C)cc1	x	x	x	-11.4	x	x	x	x
COc1cc(-c2nc(C(=O)NC3CCN(Cc4ccccc4)CC3)cc3c2[nH]c2ccccc23)cc(OC)c1OC	36.1	-0.9	34.5	79.1*	-6.5	76.7*	55.7*	50.1*
O=C(Cc1ccc(Cl)cc1)NNC(=O)Nc1cccc2ccccc12	-8.5	4.6	-6.8	23.8	-14.8	2.4	x	x
C=CCNc1ncnc2c1ncn2C1OC(CO)C(O)C1O (stereo not drawn)	0.5	-5.9	7.4	56.0*	77.3*	-9.5	21.9	x
CCCN(CCC)CCNC(=O)c1cc2c(=O)n(CC)c3ccccc3c2s1	6.6	1.0	-2.0	70.5*	-0.2	23.1	45.6*	68.9*
CCc1ccc(-c2cc3c(=O)n(CC(=O)N4CCCC4)nc(C)n3n2)cc1	1.0	2.2	-2.3	22.7	-7.6	-6.7	x	x
Cc1ccc2[nH]c(=O)c(CN(Cc3ccco3)S(=O)(=O)c3c(C)ccc4nsnc34)cc2c1	-0.2	-5.5	5.3	55.2*	-15.6	31.6	5.8	x
O=C(NCCc1ccc(Cl)cc1)Nc1ccc(F)cc1	-3.7	-4.4	-14.3	5.4	-4.1	3.9	x	x
O=C(CN1C(=O)c2ccc([N+](=O)[O-])cc2C1=O)NC1CCCCCC1	-2.7	-4.1	-2.3	13.5	-11.8	2.8	x	x
CC(=O)Nc1ccc(S(=O)(=O)N2c3ccccc3C(C)=CC2(C)C)cc1	22.1	-10.9	1.1	74.4*	46.9	28.0	59.5*	94.4*
CCC(=O)Nc1cccc(C(=O)/C=C/c2cc(Br)ccc2OC)c1	-9.0	8.8	5.7	97.1*	0.5	21.4	80.0*	58.9*
O=C(CSC(=S)N1CCOCC1)Nc1ccc(S(=O)(=O)Nc2ncccn2)cc1	-5.3	2.3	3.9	-4.8	-4.9	28.3	x	x
N/C(=N\OC(=O)c1ccc2ccccc2c1)c1cccc([N+](=O)[O-])c1	-7.4	0.2	-2.0	83.2*	-9.5	-9.3	3.6	x
CC(=O)Nc1ccc(C(=O)OCC(=O)N(c2ccccc2)C2CCS(=O)(=O)C2)cc1 (stereo not drawn)	1.0	x	x	2.0	x	x	x	x
COc1ccc(S(=O)(=O)N2CCC(C)CC2)cc1N(C)S(=O)(=O)c1ccccc1	-13.5	-0.2	0.8	8.1	-1.9	14.1	x	x
C/C(=N\NC(=O)c1nnn(-c2nonc2N)c1CN1CCCCC1)c1ccccc1O	28.5	3.8	11.5	51.3*	81.4*	0.3	47.0*	43.7*
Cc1ccc(C(=O)O/N=C(\N)c2ccccn2)c(Cl)c1	x	-3.9	15.9	95.5*	26.0	-18.6	89.3*	20.0
CCCCOC(=O)c1ccc(S(N)(=O)=O)o1	-4.1	31.9	-8.5	-26.8	-9.9	2.6	x	x
CC(=O)c1cc(CC=C(C)C)c(O)c(CC=C(C)C)c1O	1.3	1.3	25.1	4.5	2.8	-5.6	x	x
N#Cc1c(Cl)nsc1NC(=O)c1ccccc1	77.9*	106.2*	22.2	76.1*	46.0	-26.4	51.6*	70.5*
CC(C)(C)N(Cc1ccccc1)C(=O)COC(=O)CN1C(=O)NC2(CCCC2)C1=O	x	-3.8	27.4	12.1	-1.7	-3.5	x	x
CC(O)c1cccc(-c2ccc(CN3C[C@]4(CO)O[C@@H](CO)C[C@@H]4S3(=O)=O)cc2)c1 (stereo partly drawn)	x	x	x	-25.5	x	x	x	x
N=C1C(c2ccccc2)=C(O)CN1CCO	-4.0	-6.5	2.4	10.8	-3.9	-21.7	x	x
O=C(CNC(=O)c1ccccc1)N/N=C/c1cc(Br)ccc1O	74.7	3.4	-3.6	39.8	21.4	-2.2	x	x
Cc1nn(CC(=O)NCCCN2CCCCC2)c(=O)c2cc(-c3ccccc3)nn12	-0.3	3.5	-1.2	17.0	3.1	6.3	x	x
SMILES	Beta cell apopt	Calb FLC	SKKanGAS inh	Mdm2 MdmX PPI	CSC inhib	T cruzi inh	Mdm2 MdmX conf	Full FLuc ctr
COc1ccc2c(C(=O)CCl)c[nH]c2c1	-35.3	61.9	1.7	56.5*	-2.7	48.3	52.7*	24.1
CCn1c(=O)cc(OCC(=O)Nc2ccccc2N2CCN(C)CC2)c2ccccc21	-6.0	1.4	1.3	50.3*	x	3.1	16.2	x
COC(=O)c1ccc(C(=O)NC2CCCc3c2cnn3-c2cc(F)cc(F)c2)nc1 (stereo not drawn)	2.1	-4.9	3.7	57.8*	-7.0	-8.8	50.0*	57.1*
CCCCCCCCCCCCCCCC[N+](C)(C)CC	116.8*	76.6*	100.9*	92.0*	101.2*	35.5	81.3*	8.8
COc1ccc(CCn2c(NN=C(C)C)nc3c2c(=O)[nH]c(=O)n3C)cc1	3.2	0.9	5.2	32.2	-2.2	-0.7	x	x
COc1ccc(/C=N/Nc2snc(SC)c2C#N)cc1OC	34.7	18.4	18.1	-119.4	44.9	5.4	x	x
CCN(CC)CCNC(=O)c1ccc(NC(=O)c2cccc(S(=O)(=O)N3CCc4ccccc43)c2)cc1	x	x	x	75.7*	x	x	43.5*	66.9*
O=C1/C(=C/c2ccccn2)COc2ccccc21	0.1	3.1	-1.2	1.7	-0.4	-8.8	x	x
COc1c(/C=N/NC(N)=S)c(C)nn1-c1ccccc1	2.8	-4.1	-3.5	13.2	-9.2	-0.1	x	x
CC1Cc2ccccc2N1S(=O)(=O)c1cccc(C(=O)NCCCO)c1 (stereo not drawn)	-1.3	-0.1	1.2	0.7	10.0	0.6	x	x
Nc1nc(SCC(=O)Nc2ccc(OC(F)(F)F)cc2)[nH]c(=O)c1NC(=O)c1ccc(Br)o1	10.4	x	-8.1	-0.5	22.4	-5.8	x	x
C[C@@H]1[C@@H](Sc2ccccc2)CC(=O)O[C@@H]1c1ccc(-c2ccccc2)cc1	x	11.2	7.3	97.4*	19.8	0.7	62.8*	51.2*
CCNC(=O)c1c(O)c2ccccc2[nH]c1=O	-13.6	11.4	-1.4	75.9*	8.4	-2.4	53.0*	76.2*
Nc1nc(Cl)nc2c1ncn2C1CC(O)C(CO)O1 (stereo not drawn)	36.5	8.5	1.7	80.7*	73.8	20.5	77.1*	25.6
CCOC1=NN(c2ncc(C(F)(F)F)cc2Cl)C(=O)/C1=C/N(C)C	-6.6	21.5	0.0	69.7*	-5.4	0.5	-7.0	x
O=C(CCc1ccccc1)N=C1SC2CS(=O)(=O)CC2N1Cc1ccc(F)cc1 (stereo not drawn)	1.7	-3.9	-14.4	26.7	2.0	8.5	x	x
